Screening data as filed in PubChem BioAssay.
Most compounds without a hit are left out; they make up all but 4.1% or so of the library.
MrgX1 antag: human MrgX1 receptor antagonism, primary screen | B-score at 10 µM | MRGX1-HEK293 calcium flux, Fluo-4, BAM8-22 antagonism; active compounds read low | Q96LB2 | hit rate 1.3% among 310,000;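 active = calcium-response B-score plate-corrected more than 3 library SD below zero, starting fluorescence within 5 deviations, no agonist response on first addition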;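 note: peak minus trough fluorescence over baseline after final BAM8-22 challenge near maximal dose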
Target sequence (Q96LB2 whole entry, looked up): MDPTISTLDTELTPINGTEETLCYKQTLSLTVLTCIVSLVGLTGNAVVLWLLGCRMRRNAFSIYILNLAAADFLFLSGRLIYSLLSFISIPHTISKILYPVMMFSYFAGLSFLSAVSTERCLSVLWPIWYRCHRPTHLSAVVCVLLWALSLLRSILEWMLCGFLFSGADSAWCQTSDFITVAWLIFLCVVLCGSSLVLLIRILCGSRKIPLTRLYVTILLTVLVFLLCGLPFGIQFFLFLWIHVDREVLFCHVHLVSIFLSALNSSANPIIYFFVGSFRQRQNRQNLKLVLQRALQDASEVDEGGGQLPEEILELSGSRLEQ
RGS4 block: inhibitors of human RGS4 | P49798 | HEK293 M3R/RGS4 inducible, Fluo-4 calcium flux; active compounds read high; triggered by carbachol at its EC20 | B-score at 10 µM | hit rate 0.45% among 310,000 | AID 463165;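 active = B-score, a plate-corrected calcium signal, over three deviations above library mean, with baseline fluorescence within five deviations of library mean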;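 note: RGS4 expression induced by doxycycline in cells with stable M3 receptor; B-score is computed from the integrated fluorescence ratio over baseline after carbachol; higher B-score means a larger calcium signal and so more RGS4 inhibition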
Target sequence (P49798 whole entry, looked up): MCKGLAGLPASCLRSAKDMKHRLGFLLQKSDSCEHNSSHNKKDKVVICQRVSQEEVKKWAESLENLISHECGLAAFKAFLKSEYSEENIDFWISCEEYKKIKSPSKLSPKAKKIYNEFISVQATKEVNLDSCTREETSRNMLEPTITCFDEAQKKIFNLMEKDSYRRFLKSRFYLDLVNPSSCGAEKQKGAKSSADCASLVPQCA
Kir21 inh: Kir2.1 (mouse) channel inhibition | P35561 | HEK293-Kir2.1, FluxOR thallium flux fluorescence; active compounds read low | B-score at 10 µM | hit rate 0.85% among 310,000;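 active = fluorescence ratio B-score at or below minus 3 SD of library scores, with starting-brightness B-score within 2 SD, cut at about -4.2 in these data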;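 note: channel flux triggered by added potassium and thallium sulfate stimulus; B-score of peak minus minimum fluorescence over baseline after thallium stimulus; more negative B-score means stronger Kir2.1 block with less thallium influx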
MrgX1 ag: agonists of human MrgX1 receptor; MrgX1-HEK293 cells, Fluo-4 calcium fluorescence, agonist mode; active compounds read high; B-score at 10 µM; hit rate 0.44% among 310,000;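 active = calcium response B-score plate-corrected fluorescence ratio at least 3 library SD, with starting fluorescence B-score inside 5 SD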
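Test system: HEK293 cells stably expressing human MrgX1 receptor; amount: 15,000 cells per well; doses: compound delivered in addition one of three; times: overnight plating before 1 h dye loading; detection: Fluo-4 NW calcium-flux fluorescence, kinetic read; read-out basis: B-scored fluorescence response ratio; controls: positive and negative controls per plate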
MrgX1 allo act: allosterically activates human MrgX1 receptor signaling; Q96LB2; MrgX1-HEK293, Fluo-4 calcium flux, FDSS; active compounds read high; B-score at 10 µM; hit rate 0.63% among 310,000; AID 588675;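 active = plate-corrected calcium response at least 3 library SD above typical, normal starting fluorescence, not activating the receptor alone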;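 note: compound read alongside a low EC10 to EC30 dose of BAM8-22 agonist; peak minus trough fluorescence over baseline measured at the second addition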
RGS4 pot: RGS4 potentiation or activation; B-score at 10 µM; AID 463111; HEK293 M3R/inducible RGS4, carbachol calcium flux Fluo4; active compounds read low; hit rate 0.92% among 310,000;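 active = B-score of the integrated calcium signal more than 4 SD below the library mean, with starting fluorescence not abnormally high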;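 note: negative B-score means reduced calcium response which marks RGS4 activation or potentiation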
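Material: Inducible-RGS4 HEK293 cells carrying M3 receptor; also added: carbachol at ECmax as muscarinic agonist stimulus; incubation: compound preincubation 20 min at room temperature before agonist; signal: Fluo4-AM (2 µM) calcium-flux fluorescence, kinetic read; measure: integrated calcium ratio converted to B score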
An asterisk follows results filed as active; i = inactive; . = not tested or not shown.

SMILES	MrgX1 antag	RGS4 block	Kir21 inh	MrgX1 ag	MrgX1 allo act	RGS4 pot
N/C(=N\OC(=O)Oc1ccccc1)c1ccc(Cl)cc1	i	i	-0.19	i	i	-9.48*
Nc1c(NCCN2CCCCC2)c2ccccc2oc1=O	i	i	-1.89	i	i	i
CCc1ccccc1N(CC(=O)NC(C)(C)CC)C(=O)CCC(=O)Nc1nccs1	i	i	-0.1	i	i	i
O=C(NCCCn1ccnc1)C1c2ccccc2Oc2ccccc21	i	i	-1.37	i	i	-7.42*
CCOC(=O)c1sc(NC(=O)CCN2CCN(C)CC2)c(C(=O)OCC)c1C	i	i	-5.47*	i	i	i
Cc1ccc(S(=O)(=O)N2[C@@H](c3cccc(Cl)c3)C(C(=O)O)=CC[C@H]2c2ccc(Cl)cc2)cc1	i	.	.	i	i	.
O=C1S/C(=C\c2ccc(N3CCOCC3)o2)C(=O)N1c1ccccc1	i	i	-5.93	i	i	-7.62*
COc1ccc(CCNC(=O)CN(c2cc([N+](=O)[O-])ccc2OC)S(C)(=O)=O)cc1	-5.06*	i	-1.52	i	i	i
Cc1ccccc1-c1noc(-c2ccc(O)cc2)n1	i	.	.	i	i	.
COc1cccc(/C=C2\C(=O)N(c3cccc(C)c3)C(=O)c3ccccc32)c1	i	i	-9.21*	i	i	i
NC(=O)c1ncn([C@@H]2O[C@H](CO)[C@@H](O)[C@H]2O)c1O	-9.03*	i	-0.01	i	i	i
O=C(CCSc1ccccc1)NC1CCCCCC1	i	i	0.04	i	i	i
COC(=O)c1ccc(N2CCc3ccccc32)c([N+](=O)[O-])c1	i	i	1.95	i	7.7*	i
CCN=C1S/C(=C\c2ccc(OCC)c(OC)c2)C(=O)N1CC	-5.05*	i	0.98	i	i	i
Nc1ncnc2c1ncn2C1O[C@H](CO)[C@@H](O)[C@@H]1O (some centres undefined)	i	.	.	i	i	.
O=C(NNS(=O)(=O)c1ccc(F)cc1)c1ccccc1F	i	i	-1.21	i	i	i
CN(C)c1ccc(/C=C2\C(=N)N3N=C(CC(=O)N4CCCC4)SC3=NC2=O)cc1Br	i	i	-2.36	i	i	i
Cc1ccc(-n2sc3ccccc3c2=O)cc1S(=O)(=O)N1CCCCC1	i	i	-0.89	i	i	i
CCN(CC)CCOC(=O)c1ccc(NC(=O)CCCN2C(=O)/C(=C\c3cccs3)SC2=S)cc1	i	i	-1.43	i	i	-7.59*
O=C(N/N=C/c1ccccc1O)NC12CC3CC(CC(C3)C1)C2	i	i	0.29	i	i	i
N/C(=N\OC(=O)C1CCCCC1)c1ccncc1	-4.52*	i	3.57	i	i	i
O=S(=O)(c1cnc(Cl)c(Cl)c1)N1CCCc2ccccc21	i	i	-4.57*	i	i	i
NC(=O)C(c1ccc(Cl)cc1)c1ncc(C(F)(F)F)cc1Cl (centres undefined)	i	i	-0.56	i	i	i
COc1ccc(CCNC(=O)COC(=O)/C=C/c2ccc(OC)c(OC)c2)cc1	-4.52*	i	-1.59	i	i	i
COc1cccc(C(=O)c2c[nH]c(C(=O)NCc3cccnc3)c2)c1	i	i	-2.22	i	i	i
SMILES	MrgX1 antag	RGS4 block	Kir21 inh	MrgX1 ag	MrgX1 allo act	RGS4 pot
CCCc1nc2ccccc2c(C(=O)OCC(=O)Nc2ccc(S(=O)(=O)N3CCOCC3)cc2)c1CC	i	i	4.98	i	i	i
N#CC(c1ccccc1)N(CCCCl)C(=O)c1ccccc1 (centres undefined)	i	i	-4.6*	i	i	i
CC(=O)Nc1ccc(C(=O)NC2CCCC2)cc1	i	.	.	i	i	.
O=C(Oc1ccc(=O)n(-c2ccccc2)n1)c1ccccc1	i	i	-7.39*	i	i	i
CCCOc1ccc(C(=O)N/N=C/c2ccc(-c3ccc(S(=O)(=O)Nc4ncccn4)cc3)o2)cc1	i	i	-0.39	29.3*	i	i
O=C(NC1(C(F)(F)F)NC(=O)N(Cc2ccco2)C1=O)c1cccnc1 (centres undefined)	i	i	2.18	i	i	i
c1ccc(CN2CCN(CCOCCOc3ccc4c(c3)CCC4)CC2)cc1	-5.6*	i	1.05	i	i	i
CC/C(=C\c1oc2cc3ccccc3cc2[n+]1CC)Nc1ccccc1	i	i	-3.13	27*	i	i
Cc1ccc(N(C(=O)Cc2cccs2)C(C(=O)NC2CCCCC2)c2ccccn2)cc1C (centres undefined)	i	i	-2.06	i	10*	i
Nc1cc(=O)[nH]c(SCC(=O)Nc2nnc(-c3ccccc3)s2)n1	i	i	-0.41	i	i	i
Cc1sc2ncnc(N3CCN(C(=O)c4ccco4)CC3)c2c1C	i	i	0.72	i	i	i
CCCn1nc(NS(=O)(=O)c2ccccc2[N+](=O)[O-])c2cc3ccccc3nc21	i	i	-0.5	i	i	i
S=c1[nH]nc(-c2ccncc2)n1/N=C/C=C/c1ccccc1	i	i	1.78	i	i	i
CC(C)c1ccccc1NC(=O)CNC(C)c1ccc(F)cc1 (centres undefined)	i	i	-5.51*	i	i	i
N/C(CS(=O)(=O)c1ccc(F)cc1)=N\O	i	i	0.71	i	i	i
O=C(NCc1ccco1)c1sc(=S)n2c1[nH]c(=O)c1ccccc12	i	i	0.77	56.8*	i	i
CN(C)c1ccc(/C=N/n2c(-c3cccnc3)n[nH]c2=S)cc1	i	i	-0.62	i	i	i
CC1=C(C)/C(=N\OC(=O)/C=C/c2ccccc2)C=CC1=O	i	i	0.02	i	i	i
N=C(N)SCc1cn(-c2ccccc2)nc1-c1ccc(Br)cc1	.	i	-7.05*	.	.	-7.51*
CCOc1ccc(C2C=C(c3ccc(C)cc3)Nc3ncnn32)cc1 (centres undefined)	i	i	-2.4	29.9*	i	i
C=C1SC(=Nc2c(C)cccc2Cl)N(C(=O)c2sc3ccccc3c2Cl)C12CCCCC2	-5.05*	i	-1.93	i	i	i
Cn1ncc([N+](=O)[O-])c1C(=O)N1CCCCCC1	.	i	0.03	.	.	i
COc1ccc(C(=O)C[n+]2cccc3cc(OC)ccc32)cc1	i	i	-1.54	i	i	i
